# Measurements gathered from unrelated publications.
# Protocols differ between the studies behind these lines.
# Mode: inhibitor
# MAPK14: Mitogen-activated protein kinase 14 (MAPK14, Homo sapiens, UniProt Q16539)
SMILES,target,test,test system,setting,inhibition [%]
CCN(CC)CCNC(=O)c1c(C)[nH]c(/C=C2\C(=O)Nc3ccc(F)cc32)c1C,MAPK14,enzyme activity,,10 µM,-1
CNc1cc(Oc2cc(C(=O)Nc3cc(N4CCN(C)CC4)cc(C(F)(F)F)c3)ccc2C)ncn1,MAPK14,"target engagement in cells, chemoproteomics",Huh-7,1 µM,-29
CN(C)C1CCN(CC#Cc2nn(C3CCCC3)c3nc(NCc4ccccc4)ncc23)C1 (stereo not drawn),MAPK14,"enzyme activity, FRET",,1 µM,3
CN(c1ncccc1CNc1nc(Nc2ccc3c(c2)CC(=O)N3)ncc1C(F)(F)F)S(C)(=O)=O,MAPK14,enzyme activity,,1 µM,0
CCCS(=O)(=O)Nc1ccc(F)c(C(=O)c2c[nH]c3ncc(-c4ccc(Cl)cc4)cc23)c1F,MAPK14,enzyme activity,,1 µM,< 10
COc1cc2ncnc(Nc3ccc(Oc4ccccc4)c(C)c3C)c2cc1OC,MAPK14,enzyme activity,,1 µM,-3
O=C(CSc1nc2nccnc2c(=O)n1CCc1ccccc1)Nc1nccs1,MAPK14,enzyme activity,,10 µM,3
CCCCNc1ncc2c(-c3ccc(F)cc3)nn(C[C@H]3CC[C@H](N)CC3)c2n1,MAPK14,"target engagement in cells, chemoproteomics",,20 mM,60.6
CN1CC(Oc2cnc(C#N)cc2-c2ccn3nc(NC(=O)C4CC4)cc3c2)C1,MAPK14,enzyme activity,,1 µM,-19
Cc1ccc(Nc2nccc(N(C)c3ccc4c(C)n(C)nc4c3)n2)cc1S(N)(=O)=O,"Mitogen-activated protein kinase 14 (MAPK14, Homo sapiens, UniProt Q16539, T106M)",enzyme activity,,10 µM,13
COc1cccc2c(NCc3ccccc3)nc(-n3c(N)nc4ccccc43)nc12,MAPK14,"target engagement in cells, chemoproteomics",,20 mM,16.5
CNC(=O)c1cc(Oc2ccc(NC(=O)Nc3ccc(Cl)c(C(F)(F)F)c3)cc2)ccn1,MAPK14,enzyme activity,,0.3 µM,-9
CC/C(=N\NC(=O)NCc1cccc(O)c1)c1ccc(O)c(C)c1O,MAPK14,enzyme activity,,0.1 µM,-2.8
COc1cc2ncnc(Nc3ccc(Oc4ccccc4)cc3C)c2cc1OC,MAPK14,enzyme activity,,1 µM,3
CS(=O)(=O)Nc1cccc(-c2csc(NC(=O)CSc3nc4nccnc4c(=O)n3CCc3ccccc3)n2)c1,MAPK14,enzyme activity,,10 µM,-1
